Experimental findings from ChEMBL document CHEMBL4041550, “Structure-Activity Relationship Study of QL47: A Broad-Spectrum Antiviral Agent” (ACS Med Chem Lett, 2017) are described below.

Series [1] is described as follows: Cmax in Swiss albino mouse at 10 mg/kg, po by LC/MS/MS method. It counts as ADME, organism-based. Conditions: in vivo. Further details: dose 10 mg/kg, route oral. An outline of the steps: (§1)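 Mouse pharmacokinetics after intravenous, oral or intraperitoneal dosing; plasma parameters derived were T1/2, Tmax, Cmax, AUClast, AUCinf, clearance, Vss and oral bioavailability F.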

Series [2] has as its system dengue virus type 2. Nature of the series: Antiviral activity against Dengue virus serotype 2 strain New Guinea C infected in HuH7 cells assessed as reduction in log-fold change by measuring focus forming unit at 2 uM measured at 24 hrs post infection by focus forming assay relative to control. It counts as functional, Thailand/NGS-C/1944. An outline of the steps: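 DENV2-infected Huh7 cells treated with compound at 2 or 10 μM. Infectious virus secreted into culture supernatants at 24 h post-infection/treatment was titred by focus-forming assay. Result expressed as log-fold change relative to DMSO treatment.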

Series [3] is described as follows: AUClast in Swiss albino mouse at 2 mg/kg, iv by LC/MS/MS method. Type of series: ADME, organism-based. Further details: dose 2 mg/kg, route intravenous, time 0 - last. Conditions: in vivo.
Series [4] in a line: AUC (infinity) in Swiss albino mouse at 2 mg/kg, iv by LC/MS/MS method. Type of series: ADME, organism-based. More on the design: dose 2 mg/kg, route intravenous, time infinity. As to conditions: in vivo.
A short description of series [5]: AUC (infinity) in Swiss albino mouse at 10 mg/kg, ip by LC/MS/MS method. Type of series: ADME, organism-based. Further details: dose 10 mg/kg, route intraperitoneal, time infinity. Conditions: in vivo.
Series [6] is described as follows: AUClast in Swiss albino mouse at 10 mg/kg, ip by LC/MS/MS method. Type of series: ADME, organism-based. More on the design: dose 10 mg/kg, route intraperitoneal, time 0 - last. As to conditions: in vivo.
Series [7] in a line: Half life in Swiss albino mouse at 10 mg/kg, po by LC/MS/MS method. Type of series: ADME, organism-based. As to conditions: in vivo. An outline of the steps:
as §1

Series [8] is described as follows: Cmax in Swiss albino mouse at 2 mg/kg, iv by LC/MS/MS method. Type of series: ADME, organism-based. Further details: dose 2 mg/kg, route intravenous. As to conditions: in vivo. An outline of the steps: as §1
A short description of series [9]: Tmax in Swiss albino mouse at 10 mg/kg, ip by LC/MS/MS method. Type of series: ADME, organism-based. As to conditions: in vivo. An outline of the steps:
as §1

Series [10] has as its system dengue virus type 2. The series can be described thus: Antiviral activity against Dengue virus serotype 2 strain New Guinea C infected in HuH7 cells measured at 24 hrs post infection by focus forming assay. Conditions: Thailand/NGS-C/1944, Huh-7, 24 h. It counts as functional. An outline of the steps: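 Huh7 cells infected with DENV2, then treated with a range of compound concentrations. Viral yield measured 24 h later by titration of infectious particles in supernatants; in parallel, cell viability measured. IC90 (1-log10 reduction in infectious progeny) and CC50 derived by non-linear regression. Mean ± SD of experimental duplicates, n ≥ 2 repeats.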

A short description of series [11]: Cmax in Swiss albino mouse at 10 mg/kg, ip by LC/MS/MS method. Type of series: ADME, organism-based. Further details: dose 10 mg/kg, route intraperitoneal. Conditions: in vivo. An outline of the steps: as §1
A short description of series [12]: Oral bioavailability in Swiss albino mouse at 10 mg/kg by LC/MS/MS method. As to conditions: in vivo. Type of series: ADME, organism-based. An outline of the steps:
as §1

Series [13] in a line: Clearance in Swiss albino mouse at 2 mg/kg, iv by LC/MS/MS method. Type of series: ADME, organism-based. As to conditions: in vivo. The essentials: as §1
In series [14] the target is T1, Discoidin domain-containing receptor 2 (Homo sapiens, UniProt Q16832).
T1 sequence (Q16832 whole entry): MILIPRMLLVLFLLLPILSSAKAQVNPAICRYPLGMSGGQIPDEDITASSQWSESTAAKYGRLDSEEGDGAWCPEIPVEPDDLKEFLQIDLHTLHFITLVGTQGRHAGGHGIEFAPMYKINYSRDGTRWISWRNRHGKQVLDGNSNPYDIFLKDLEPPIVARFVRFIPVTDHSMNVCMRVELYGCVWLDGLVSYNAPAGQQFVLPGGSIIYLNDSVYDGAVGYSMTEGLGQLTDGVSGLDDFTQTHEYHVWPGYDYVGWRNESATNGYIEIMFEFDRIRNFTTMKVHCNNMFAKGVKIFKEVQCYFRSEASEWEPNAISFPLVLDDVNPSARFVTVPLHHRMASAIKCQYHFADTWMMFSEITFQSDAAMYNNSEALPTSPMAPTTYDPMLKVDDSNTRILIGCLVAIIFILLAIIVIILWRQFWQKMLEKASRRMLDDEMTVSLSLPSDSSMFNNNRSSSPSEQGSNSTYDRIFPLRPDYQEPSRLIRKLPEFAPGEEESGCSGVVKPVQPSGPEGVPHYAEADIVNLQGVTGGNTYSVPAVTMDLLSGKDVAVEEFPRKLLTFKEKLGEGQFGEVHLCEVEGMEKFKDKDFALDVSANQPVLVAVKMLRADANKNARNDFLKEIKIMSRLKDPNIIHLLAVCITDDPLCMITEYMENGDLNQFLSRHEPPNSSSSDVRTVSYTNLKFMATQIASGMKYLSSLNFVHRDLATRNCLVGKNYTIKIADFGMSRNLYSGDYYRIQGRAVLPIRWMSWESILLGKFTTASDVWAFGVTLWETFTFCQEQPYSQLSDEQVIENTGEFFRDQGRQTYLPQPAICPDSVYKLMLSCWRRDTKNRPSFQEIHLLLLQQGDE
Nature of the series: Inhibition of GST-tagged human DDR2 cytoplasmic domain (427 to 855 residues) expressed in baculovirus expression system by LanthaScreen assay. An outline of the steps: (§2)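 IC50 against DDR1 and DDR2 determined with LanthaScreen binding assays.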
(In general: Time-resolved FRET reads energy transfer from a long-lived donor to a nearby acceptor.)

The target in series [15] is Epithelial discoidin domain-containing receptor 1 (Homo sapiens, UniProt Q08345). Nature of the series: Inhibition of GST-tagged human DDR1 catalytic domain (440 to 876 residues) expressed in baculovirus expression system by LanthaScreen assay. An outline of the steps: as §2
Series [16] in a line: Selectivity index, ratio of CC50 for cytotoxicity against human HuH7 to IC90 for antiviral activity against Dengue virus serotype 2 strain New Guinea C infected in HuH7 cells. An outline of the steps:
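Huh7 cells infected with DENV2, then treated across a concentration range. At 24 h, cell viability was measured, and secreted infectious virus was titrated by focus-forming assay. CC50 (50% cytotoxicity) and IC90 (1-log10 reduction in infectious progeny) were fitted by non-linear regression. Experimental duplicates, n ≥ 2 repeats.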

Series [17] is described as follows: AUC (infinity) in Swiss albino mouse at 50 mg/kg, ip by LC/MS/MS method. It counts as ADME, organism-based. Further details: dose 50 mg/kg, time infinity, route intraperitoneal. Conditions: in vivo.
A short description of series [18]: AUC (infinity) in Swiss albino mouse at 10 mg/kg, po by LC/MS/MS method. Type of series: ADME, organism-based. Conditions: in vivo. More on the design: dose 10 mg/kg, route oral, time infinity.
Series [19] is described as follows: Half life in Swiss albino mouse at 2 mg/kg, iv by LC/MS/MS method. Type of series: ADME, organism-based. As to conditions: in vivo. An outline of the steps: as §1
Series [20] can be described thus: Tmax in Swiss albino mouse at 50 mg/kg, ip by LC/MS/MS method. Type of series: ADME, organism-based. As to conditions: in vivo. An outline of the steps:
as §1

Series [21] concerns the target Serine/threonine-protein kinase pim-1 (Homo sapiens, UniProt P11309). The series can be described thus: Inhibition of recombinant full length His-tagged human PIM1 expressed in baculovirus expression system by Z'-Lyte assay. The essentials: (§3)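 IC50 against PIM1, PIM2, BTK and BMX determined with Z′-Lyte kinase activity assays.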
The nature of series [22]: Tmax in Swiss albino mouse at 10 mg/kg, po by LC/MS/MS method. Type of series: ADME, organism-based. As to conditions: in vivo. An outline of the steps: as §1
The target of series [23] is Serine/threonine-protein kinase pim-2 (Homo sapiens, UniProt Q9P1W9). The series can be described thus: Inhibition of recombinant full length GST-tagged human PIM2 expressed in baculovirus expression system by Z'-Lyte assay. The essentials:
as §3

Series [24] can be described thus: Cytotoxicity against human HuH7 cells measured after 24 hrs by CellTiter-Glo luminescent cell viability assay. Type of series: cell-based, Huh-7. The essentials:
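DENV2-infected Huh7 cells treated across a concentration range; cell viability read 24 h later. CC50 (50% cytotoxicity) derived by non-linear regression; mean ± SD of experimental duplicates, n ≥ 2 repeats.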
For orientation: In ATP-based viability assays light output follows the ATP content of the culture.

As usually defined, the Cmax is the highest concentration seen after dosing. Broadly, the AUC(0-t) is exposure summed from dosing to a finite time, without extrapolation to infinity. The AUC(0-inf) is the area under the concentration-time curve extrapolated to infinity. A word on the half-life: it is the time needed for the level to fall by half in the phase considered. A high value points to slow loss. The Tmax is the time at which the peak concentration occurs. As usually defined, the IC90 is the concentration needed for an effect of 90%. For orientation: bioavailability means the share of a dose that reaches the circulation, judged against a reference dose that is usually intravenous. A lower bioavailability goes with poor availability. By clearance is commonly meant a measure of how efficiently the substance is removed, as volume per time. A lower clearance goes with a low capacity for elimination. As a reminder, the IC50 is the concentration that inhibits the measured activity by half. The term CC50 denotes the concentration that lowers cell viability or growth by half. Read a low CC50 as greater toxicity to the cells.

Epithelial discoidin domain-containing receptor 1, sequence (Q08345 whole entry, the tested form may be a part): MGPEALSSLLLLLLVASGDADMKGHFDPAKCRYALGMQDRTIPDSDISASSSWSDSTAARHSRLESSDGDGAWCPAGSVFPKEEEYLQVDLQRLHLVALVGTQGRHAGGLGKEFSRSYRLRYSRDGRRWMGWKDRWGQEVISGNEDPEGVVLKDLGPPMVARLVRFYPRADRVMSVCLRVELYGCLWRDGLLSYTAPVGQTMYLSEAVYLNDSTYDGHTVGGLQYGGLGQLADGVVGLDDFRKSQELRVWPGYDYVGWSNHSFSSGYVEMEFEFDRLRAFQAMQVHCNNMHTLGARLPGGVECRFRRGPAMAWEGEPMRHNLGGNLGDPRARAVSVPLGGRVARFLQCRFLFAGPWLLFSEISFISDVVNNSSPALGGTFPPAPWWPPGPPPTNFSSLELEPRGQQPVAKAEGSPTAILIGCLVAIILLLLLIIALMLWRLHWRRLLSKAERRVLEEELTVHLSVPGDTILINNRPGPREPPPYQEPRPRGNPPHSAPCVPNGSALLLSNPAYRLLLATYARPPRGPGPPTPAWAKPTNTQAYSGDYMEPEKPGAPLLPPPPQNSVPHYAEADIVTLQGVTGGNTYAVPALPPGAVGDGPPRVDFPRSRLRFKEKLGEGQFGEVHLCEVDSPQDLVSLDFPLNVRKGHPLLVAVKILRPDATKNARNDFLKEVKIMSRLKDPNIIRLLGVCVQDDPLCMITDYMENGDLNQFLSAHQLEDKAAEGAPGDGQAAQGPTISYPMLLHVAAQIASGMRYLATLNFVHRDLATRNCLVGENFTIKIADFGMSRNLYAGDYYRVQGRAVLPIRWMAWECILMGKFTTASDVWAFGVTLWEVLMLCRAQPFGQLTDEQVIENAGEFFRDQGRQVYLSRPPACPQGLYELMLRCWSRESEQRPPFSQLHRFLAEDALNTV
Serine/threonine-protein kinase pim-1, sequence (P11309 whole entry): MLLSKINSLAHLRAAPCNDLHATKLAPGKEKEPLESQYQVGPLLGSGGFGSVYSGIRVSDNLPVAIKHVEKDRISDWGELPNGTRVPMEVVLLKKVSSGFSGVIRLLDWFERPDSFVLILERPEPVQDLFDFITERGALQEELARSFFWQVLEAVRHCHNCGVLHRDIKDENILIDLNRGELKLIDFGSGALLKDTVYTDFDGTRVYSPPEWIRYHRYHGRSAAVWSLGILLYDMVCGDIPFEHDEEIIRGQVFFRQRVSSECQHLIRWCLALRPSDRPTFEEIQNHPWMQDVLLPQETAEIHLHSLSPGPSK
Serine/threonine-protein kinase pim-2, sequence (Q9P1W9 whole entry): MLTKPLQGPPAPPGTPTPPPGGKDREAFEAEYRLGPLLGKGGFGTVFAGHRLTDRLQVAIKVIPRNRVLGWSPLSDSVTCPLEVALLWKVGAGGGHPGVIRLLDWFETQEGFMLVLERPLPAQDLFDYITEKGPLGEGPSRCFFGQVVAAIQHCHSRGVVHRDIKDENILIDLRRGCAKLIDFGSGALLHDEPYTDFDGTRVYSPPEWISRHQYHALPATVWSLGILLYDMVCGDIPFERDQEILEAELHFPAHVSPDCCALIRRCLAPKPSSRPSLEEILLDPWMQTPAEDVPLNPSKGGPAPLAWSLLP

In the case of `Cc1ccc(-n2c(=O)ccc3ccc4ccc(-c5cnn(C)c5)cc4c32)cc1NC(=O)/C=C/CN(C)C`, the Cmax in series [1] turned out to be 40.4 ng/mL; in series [8] it was 462 ng/mL; in [11], 787 ng/mL. Also, the Activity in the series on dengue virus type 2 [2] came out at 4 log10FFU/ml. For the same molecule, the AUC(0-t) in [3] is 161 ng·h/mL; in [6], 1110 ng·h/mL. Also, the AUC(0-inf) turned out to be 167 ng·h/mL in [4], 1210 ng·h/mL in [5], 8550 ng·h/mL in [17] and 118 ng·h/mL in series [18]. Further, the half-life in series [7] was 1.53 h; in series [19], 1.07 h. The time to peak (Tmax) amounted to 0.25 h in [9], 4.8 min in series [20] and 1 h in series [22]. For the same molecule, the IC90 in the series with dengue virus type 2 [10] came to 0.555 µM. The bioavailability in series [12] was 12%. Besides, the clearance in series [13] worked out at 199 mL/min/kg. Also, the IC50 in [14] was greater than 10 µM; in series [15], 5.02 µM; in series [21] it was 1.79 µM; in series [23], greater than 10 µM. Further, the “Selectivity Index” value in series [16] is on record as 35. Moreover, the CC50 at 24 h in series [24] lay within 12 to 20 µM.
